Published values pooled from the literature.

Structure (SMILES) | test system | setting | solubility
COc1cc(C)c2[nH]cc(/C=N/NC(=N)NCCc3cccnc3)c2c1 | PBS | 2 h, pH 7.4 | 30.1 µM
CC[C@H](C)[C@H](NC(C)=O)C(=O)N[C@H]1CSSC[C@@H](C(=O)N[C@H](C(N)=O)[C@@H](C)O)NC(=O)[C@H](CCCNC(=N)N)NC(=O)[C@H](Cc2c[nH]cn2)NC(=O)[C@](C)(CC)NC(=O)CNC(=O)[C@H](Cc2c[nH]c3ccccc23)NC(=O)[C@H](CC(=O)O)NC(=O)[C@H](CCC(N)=O)NC(=O)[C@H](Cc2c[nH]c3ccccc23)NC(=O)[C@H](C(C)C)NC1=O | PBS | pH 7.4 | 3470 µg/mL
O=C(CCCN1CCC2(CC1)C(=O)NCN2c1ccccc1)N(CC1CCCCC1)c1ccccc1 | PBS | 24 h, pH 7.4, 37 °C | 626 µM
COc1ccc(NC(=O)N2CCCCN3[C@H](CN(C)C)[C@H](c4ccc(C#Cc5ccccc5)cc4)[C@@H]3C2)cc1 | aqueous buffer | pH 7 | 33 µM
C#Cc1ccc2c(c1)C(c1ccccn1)=NCc1c(-c3cnco3)ncn1-2.Cl | water | 24 h, 25 °C | 5560 µg/mL
Clc1ccc(CSc2nnc(-c3ccccn3)n2Cc2ccco2)cc1Cl | aqueous buffer | pH 7.4 | 0.14 µg/mL
CC[C@H](C)[C@H](NC(=O)[C@H](CO)NC(=O)[C@H](CCCNC(=N)N)NC(C)=O)C(=O)N[C@H]1CSSC[C@@H](C(=O)N[C@H](C(N)=O)[C@@H](C)O)NC(=O)[C@H](CCCNC(=N)N)NC(=O)[C@H](Cc2c[nH]cn2)NC(=O)[C@H](Cc2cccc3ccccc23)NC(=O)CNC(=O)[C@H](Cc2c[nH]c3ccccc23)NC(=O)[C@H](CC(=O)O)NC(=O)[C@H](CCC(N)=O)NC(=O)[C@H](Cc2cccc3ccccc23)NC(=O)[C@H](C(C)C)NC1=O | PBS | pH 7.4 | 200 µg/mL
CCCCCCC#Cc1cncc(-c2nnc(SCc3cc([N+](=O)[O-])cc([N+](=O)[O-])c3)n2C)c1 | PBS | – | < 1.6 µM
O=C1C=C(N(Cc2ccc(Cl)nc2)CC(F)F)CO1 | methanol | 20 °C | > 250000 µg/mL
CC[C@H](C)[C@H](NC(=O)[C@H](CCCNC(=N)N)NC(=O)[C@H](CCC(=O)O)NC(C)=O)C(=O)N[C@H]1CSSC[C@@H](C(=O)N[C@H](C(N)=O)[C@@H](C)O)NC(=O)[C@H](CCCNC(=N)N)NC(=O)[C@H](Cc2c[nH]cn2)NC(=O)[C@H](Cc2cccc3ccccc23)NC(=O)CNC(=O)[C@H](Cc2c[nH]c3ccccc23)NC(=O)[C@H](CC(=O)O)NC(=O)[C@H](CCC(N)=O)NC(=O)[C@H](Cc2cccc3ccccc23)NC(=O)[C@H](C(C)C)NC1=O | PBS | pH 7.4 | 160 µg/mL
